Assay results from paper PMC9401565 (Clinical Cancer Research, 2021).
Like-named read-outs stand apart in the source and are kept apart here.

Columns and labels:
[1] = test system: p-BTK, MYC, YES1; experiment: Immunoblot of p-BTK, Ikaros, MYC and YES1 in PBMC lysates of patients with CLL; type: in vivo, human; settings: early-responder patients, 4 hours posttreatment
[2] = test system: 10 parental B-NHL cell lines; experiment: CellTiter-Glo viability assay, mean over cell line panel; type: cell-based; settings: 72 h, read-out: mean GI50
[3] = test system: BTK and AKT phosphorylation; experiment: MINO xenograft, intratumor BCR-related kinases by Western blot; type: in vivo, nude mice; settings: single oral gavage 50 mg/kg
Outline: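 Nude mice aged 6–7 weeks were implanted subcutaneously with 5 × 10^6 MINO cells. Dosing was oral once tumors reached 100–200 mm3. Tumor protein extracts were immunoblotted for BCR-related kinases. Densitometry was normalized to GAPDH or tubulin and referred to the control sample.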

[4] = target: T1, TXK (Homo sapiens, UniProt P42681); experiment: KINOMEscan quantitative binding assay
T1 sequence (P42681 1-527): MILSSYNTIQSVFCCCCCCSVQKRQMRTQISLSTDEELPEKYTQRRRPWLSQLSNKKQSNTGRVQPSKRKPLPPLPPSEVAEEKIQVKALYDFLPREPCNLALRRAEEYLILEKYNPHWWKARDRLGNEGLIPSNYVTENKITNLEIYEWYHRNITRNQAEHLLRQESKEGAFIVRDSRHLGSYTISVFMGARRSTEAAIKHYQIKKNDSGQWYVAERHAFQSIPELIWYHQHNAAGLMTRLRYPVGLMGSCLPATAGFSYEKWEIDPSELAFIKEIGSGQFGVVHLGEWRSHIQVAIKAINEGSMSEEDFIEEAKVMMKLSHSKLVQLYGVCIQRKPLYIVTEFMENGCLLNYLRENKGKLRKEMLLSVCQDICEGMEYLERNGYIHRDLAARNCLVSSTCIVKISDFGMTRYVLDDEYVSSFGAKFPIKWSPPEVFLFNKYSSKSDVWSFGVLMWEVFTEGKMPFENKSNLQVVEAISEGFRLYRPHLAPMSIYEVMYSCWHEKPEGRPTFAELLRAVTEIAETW

[5] = PK analysis, TG-1701 plasma concentrations; type: in vivo, human; settings: patients, from 100 to 300 mg
[6] = test system: MCL cell lines; experiment: CellTiter-Glo viability assay, mean over MCL cell lines; type: cell-based; settings: 72 h, read-out: mean GI50
[7] = test system: REC-1^GFP+LUC+ MCL xenograft; experiment: REC-1 xenograft model, tumor growth inhibition; type: in vivo, CB17-SCID mice; settings: 25 mg/kg, every day, 17-day dosing
Outline: (§1)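 CB17-SCID mice were inoculated subcutaneously with […] REC-1GFP+Luc+ or UPN-IbruR cells. Tumor growth and vital parameters were monitored. Mice received oral test compound at 25 mg/kg daily or vehicle for 17 days. Endpoint tumor burden was read by bioluminescence for REC-1 and by caliper for UPN-IbruR. TGI was calculated versus vehicle.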

[8] = target: BTK^wt (Homo sapiens, UniProt Q06187); experiment: BTK kinase activity assay, 33P-ATP filtration; type: biochemical
Sequence of BTK^wt (Q06187 whole entry): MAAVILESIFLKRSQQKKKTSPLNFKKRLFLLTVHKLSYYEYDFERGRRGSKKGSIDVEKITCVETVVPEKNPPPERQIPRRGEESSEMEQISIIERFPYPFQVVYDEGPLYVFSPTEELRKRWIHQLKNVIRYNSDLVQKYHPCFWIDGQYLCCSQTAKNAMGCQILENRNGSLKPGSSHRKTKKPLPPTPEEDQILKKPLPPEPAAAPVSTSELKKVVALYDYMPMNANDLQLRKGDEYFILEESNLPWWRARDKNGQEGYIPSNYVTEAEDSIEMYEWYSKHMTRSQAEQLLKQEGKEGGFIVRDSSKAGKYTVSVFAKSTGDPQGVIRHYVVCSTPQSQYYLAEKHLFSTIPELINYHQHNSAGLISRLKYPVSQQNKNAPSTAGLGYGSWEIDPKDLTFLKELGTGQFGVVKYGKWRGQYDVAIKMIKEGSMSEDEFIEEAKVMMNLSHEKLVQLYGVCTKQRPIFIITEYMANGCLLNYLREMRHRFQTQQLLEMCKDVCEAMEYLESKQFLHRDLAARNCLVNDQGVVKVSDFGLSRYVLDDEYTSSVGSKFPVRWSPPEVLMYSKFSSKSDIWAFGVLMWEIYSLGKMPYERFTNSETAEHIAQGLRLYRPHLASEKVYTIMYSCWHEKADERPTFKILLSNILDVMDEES

[9] = test system: REC-BTK^wt (REC-1) cells; experiment: CellTiter-Glo viability assay; type: cell-based; settings: Homo sapiens, Rec1, 72 h
[10] = target: JAK3 (Homo sapiens, UniProt P52333); experiment: KINOMEscan quantitative binding assay
Sequence of JAK3 (P52333 781-1124 limits assumed): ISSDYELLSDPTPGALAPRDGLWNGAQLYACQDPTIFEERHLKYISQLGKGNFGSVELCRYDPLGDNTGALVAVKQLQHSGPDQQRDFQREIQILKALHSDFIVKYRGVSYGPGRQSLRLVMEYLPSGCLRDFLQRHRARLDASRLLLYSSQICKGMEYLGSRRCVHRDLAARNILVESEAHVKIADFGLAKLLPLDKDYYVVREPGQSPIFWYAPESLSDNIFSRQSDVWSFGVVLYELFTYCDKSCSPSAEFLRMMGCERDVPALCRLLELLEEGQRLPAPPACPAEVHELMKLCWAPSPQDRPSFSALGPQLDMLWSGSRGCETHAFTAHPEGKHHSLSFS

[11] = test system: REC-BTK^KO cells; experiment: CellTiter-Glo viability assay; type: cell-based
[12] = test system: BCR pathway in DoHH-2 cells; experiment: BCR downstream signaling in IgM-stimulated cells, Western blot; type: cell-based; settings: IgM-stimulated DoHH-2
[13] = target: BTK^C481S (Homo sapiens, UniProt Q06187, C481S); experiment: BTK kinase activity assay, 33P-ATP filtration; type: biochemical; settings: BTK^C481S vs BTK^wt
Sequence of BTK^C481S (Q06187 whole entry C481S): as the sequence (Q06187 whole entry) above, with C481S counted along it

[14] = test system: CLL; experiment: Phase I trial NCT03671590, clinical outcome of 6 patients with CLL; type: in vivo, human
Outline: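 Relapsed/refractory CLL patients in trial NCT03671590 took oral test compound once daily (200, 300 or 400 mg) until progression or intolerable toxicity. ALC was recorded on day 1. CLL cell percentage was derived from ALC against the upper normal limit. Best tumor reduction was assessed at C3D1 and graded as partial response or stable disease.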

[15] = test system: phosphopeptides in PBMC; type: in vivo, human; settings: early-responder patients, 4-hour postdose
[16] = test system: REC-BTK^C481S cells; experiment: CellTiter-Glo viability assay; type: cell-based; settings: REC-1–BTK^C481S
[17] = test system: CLL, MCL, WM; settings: cited from earlier work; for preliminary overall response rate (ORR): 200 mg daily monotherapy, median follow-up 7 months ref 17
[18] = test system: MINO MCL xenograft; experiment: MINO MCL xenograft model, tumor growth inhibition; type: in vivo, nude mice; settings: orally, twice a day, 16-day treatment
[19] = test system: UPN-IbruR MCL xenograft; experiment: UPN-IbruR xenograft model, tumor growth; type: in vivo, CB17-SCID mice; settings: 25 mg/kg, every day, 17 days
Outline: as §1

[20] = target: T2, BTK (Homo sapiens, UniProt Q06187); experiment: BTK occupancy in patient PBMC lysates; type: in vivo; settings: 6 patients with CLL, 4 hours after treatment
T2 sequence (Q06187 whole entry): as the sequence (Q06187 whole entry) above

[21] = target: T2, BTK; experiment: KINOMEscan quantitative binding assay

CC#CC(=O)N1CC[C@@H](n2cc(-c3ccc(Oc4c(F)cccc4F)cc3)c3c(N)n[nH]c(=O)c32)C1 [TG-1701]
downregulation of MYC protein [1]: 48% | downregulation of p-BTK protein [1]: 70% | increase of YES1 levels [1]: ~5 fold | GI50 [2]: 6.4 µM | duration of BTK and AKT dephosphorylation in tumor [3]: at least 24 hours | earliest time of AKT dephosphorylation in tumor [3]: 4 h | earliest time of BTK dephosphorylation in tumor [3]: 2 h | Kd fold higher than that of ibrutinib [4]: 68 fold | dose dependence of Cmax and AUC0–8 hours [5]: approximately dose-proportional increases | GI50 [6]: 4.3 µM | tumor TGI versus vehicle [7]: 53% | EC50 [8]: 6.7 nM | GI50 [9]: 3.83 µM | Kd fold higher than that of ibrutinib [10]: > 94 fold | sensitivity of REC-BTK^KO cells [11]: refractory | concentration of maximal effects on BCR downstream signaling [12]: 100 nmol/L | fold decrease in inhibitory kinase activity [13]: 54.8 fold | Clinical outcome (% reduction) ([14]; patient AII-0011, 400–300 mg daily): 87% | Clinical outcome (% reduction) ([14]; patient AIJ-0001, 200 mg daily): 38% | Clinical outcome ([14]; patient AIJ-0005, 300 mg daily): SD-PR | Clinical outcome (% reduction) ([14]; patient AIJ-0005, 300 mg daily): 56% | Clinical outcome (% reduction) ([14]; patient AIJ-0015, 400 mg daily): 86% | Clinical outcome ([14]; patient AIK-0003, 200 mg daily): SD (lymphocytosis) | phosphorylation of Ikaros p-Ser442/445 upon treatment [15]: totally dephosphorylated | fold less sensitive compared with parental REC-1 cells [16]: 2.8 fold | preliminary overall response rate (ORR) ([17]; CLL): 95% | preliminary overall response rate (ORR) ([17]; MCL): 50% | complete responses (CR) ([17]; TG-1701 monotherapy ref 17): No complete responses (CR) are confirmed | preliminary overall response rate (ORR) ([17]; WM): 95% | TGI ([18]; 25 mg/kg): 56% | TGI ([18]; 50 mg/kg): 72% | TGI ([18]; 100 mg/kg): 78% | sensitivity of UPN-IbruR tumors [19]: almost insensitive | BTK occupancy [20]: Near-complete BTK occupancy | Kd [21]: 3 nM

C=CC(=O)N1CCC[C@@H](n2nc(-c3ccc(Oc4ccccc4)cc3)c3c(N)ncnc32)C1 [ibrutinib, reference compound]
GI50 [2]: 14.1 µM | GI50 [6]: 10.8 µM | GI50 [9]: 5.82 µM | sensitivity of REC-BTK^KO cells [11]: refractory | concentration of maximal effects on BCR downstream signaling [12]: 10 nmol/L
